Experimental data: ChEMBL document CHEMBL5303300, “EUbOPEN Chemogenomics Library - Multiplex” (2023)
“And” between values parts separate entries of the source, which are not always exact repeats. Identical values can stand only once.

Test system: HEK-293T
Assay: Multiplex assay against HEK293T
Format: toxicity, cell-based
Settings: human, number of replicates 2
Procedure, shortened: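 With compound added, live cells were imaged on a CQ1 microscope at 37°C and 5% CO2; staining with Hoechst33342, BioTracker Green Microtubule Cytoskeleton Dye, MitoTracker Red and Annexin V Alexa Fluor 680 had been done at seeding. The CellPathfinder machine-learning gating scheme split cells into Hoechst high-intensity objects or normal cells, normal cells into healthy, pyknosed or fragmented nuclei, and pyknosed cells into mitotic or apoptotic. The tubulin, mitochondrial-mass and membrane-permeability phenotypes are per cents of healthy-nucleus cells.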

[1] = 12 h, 1 µM, compound concentration 1 uM
[2] = 12 h, 10 µM, compound concentration 10 uM
[3] = 24 h, 1 µM, compound concentration 1 uM
[4] = 24 h, 10 µM, compound concentration 10 uM
[5] = 48 h, 1 µM, compound concentration 1 uM
[6] = 48 h, 10 µM, compound concentration 10 uM

With `CC1=C(C)C(=O)C(C(CCCCCC(=O)O)c2ccccc2)=C(C)C1=O` (configuration not stated) [SERATRODAST] the “Population Apoptotic (%)” value [1] was 63% and 56%, the “Population Fragmented Nuclei (%)” value [1] was 4% and 5% and the “Population Healthy Nuclei (%)” value [1] was 78% and 82%. For the same compound, the “Population Hoechst High Intensity Objects (%)” value [1] was 12% and 8%, the “Population Membrane Permeable-Phenotype (%)” value [1] was 2% and 0% and the “Population Mitochondria Different-Phenotype (%)” value [1] was 18% and 13%. For the same compound, the “Population Mitotic Cells (%)” value [1] was 36% and 43%, the “Population Normal (%)” value [1] was 87% and 91% and the “Population Pyknosed Nuclei (%)” value [1] was 17% and 12%. The “Population Tubulin-Different-Phenotype (%)” value [1] was 49% and 39%, the “Total Cell Count” value [1] was 511 and 624 and the “Population Apoptotic (%)” value [2] was 47% and 51%. For the same compound, the “Population Fragmented Nuclei (%)” value [2] was 4% and 5%, the “Population Healthy Nuclei (%)” value [2] was 87% and 85% and the “Population Hoechst High Intensity Objects (%)” value [2] was 7%. For the same compound, the “Population Membrane Permeable-Phenotype (%)” value [2] was 4% and 2%, the “Population Mitochondria Different-Phenotype (%)” value [2] was 8% and 11% and the “Population Mitotic Cells (%)” value [2] was 52% and 48%. For the same compound, the “Population Normal (%)” value [2] was 92%, the “Population Pyknosed Nuclei (%)” value [2] was 7% and 9% and the “Population Tubulin-Different-Phenotype (%)” value [2] was 39% and 43%. For the same compound, the “Total Cell Count” value [2] was 857 and 708, the “Population Apoptotic (%)” value [3] was 52% and 55% and the “Population Fragmented Nuclei (%)” value [3] was 6% and 7%. The “Population Healthy Nuclei (%)” value [3] was 79% and 81%, the “Population Hoechst High Intensity Objects (%)” value [3] was 9% and the “Population Membrane Permeable-Phenotype (%)” value [3] was 1%. The “Population Mitochondria Different-Phenotype (%)” value [3] was 3%, the “Population Mitotic Cells (%)” value [3] was 47% and 44% and the “Population Normal (%)” value [3] was 90%. The “Population Pyknosed Nuclei (%)” value [3] was 13% and 10%, the “Population Tubulin-Different-Phenotype (%)” value [3] was 19% and 16% and the “Total Cell Count” value [3] was 827 and 1038. The “Population Apoptotic (%)” value [4] was 28% and 42%, the “Population Fragmented Nuclei (%)” value [4] was 8% and 7% and the “Population Healthy Nuclei (%)” value [4] was 86%. The “Population Hoechst High Intensity Objects (%)” value [4] was 9% and 6%, the “Population Membrane Permeable-Phenotype (%)” value [4] was 6% and 3% and the “Population Mitochondria Different-Phenotype (%)” value [4] was 3% and 4%. The “Population Mitotic Cells (%)” value [4] was 71% and 57%, the “Population Normal (%)” value [4] was 90% and 93% and the “Population Pyknosed Nuclei (%)” value [4] was 4% and 6%. For the same compound, the “Population Tubulin-Different-Phenotype (%)” value [4] was 29% and 35%, the “Total Cell Count” value [4] was 1313 and 975 and the “Population Apoptotic (%)” value [5] was 22% and 13%. The “Population Fragmented Nuclei (%)” value [5] was 15% and 14%, the “Population Healthy Nuclei (%)” value [5] was 81% and 83% and the “Population Hoechst High Intensity Objects (%)” value [5] was 8%. For the same compound, the “Population Membrane Permeable-Phenotype (%)” value [5] was 4% and 5%, the “Population Mitochondria Different-Phenotype (%)” value [5] was 1% and 0% and the “Population Mitotic Cells (%)” value [5] was 77% and 86%. For the same compound, the “Population Normal (%)” value [5] was 91%, the “Population Pyknosed Nuclei (%)” value [5] was 3% and 2% and the “Population Tubulin-Different-Phenotype (%)” value [5] was 5%. The “Total Cell Count” value [5] was 2229 and 2490, the “Population Apoptotic (%)” value [6] was 6% and 13% and the “Population Fragmented Nuclei (%)” value [6] was 25% and 16%. The “Population Healthy Nuclei (%)” value [6] was 73% and 80%, the “Population Hoechst High Intensity Objects (%)” value [6] was 9% and 8% and the “Population Membrane Permeable-Phenotype (%)” value [6] was 11% and 5%. The “Population Mitochondria Different-Phenotype (%)” value [6] was 0%, the “Population Mitotic Cells (%)” value [6] was 93% and 86% and the “Population Normal (%)” value [6] was 91%. For the same compound, the “Population Pyknosed Nuclei (%)” value [6] was 1% and 2%, the “Population Tubulin-Different-Phenotype (%)” value [6] was 15% and 21% and the “Total Cell Count” value [6] was 3510 and 2285.

`O=C1Nc2ccc(C(=O)c3ccco3)cc2C1=Cc1cc(Cl)c(O)c(Cl)c1` [GW406108X] was tested, and the “Population Apoptotic (%)” value [1] was 52% and 54%, the “Population Fragmented Nuclei (%)” value [1] was 4% and 3% and the “Population Healthy Nuclei (%)” value [1] was 83% and 81%. The “Population Hoechst High Intensity Objects (%)” value [1] was 9%, the “Population Membrane Permeable-Phenotype (%)” value [1] was 2% and 1% and the “Population Mitochondria Different-Phenotype (%)” value [1] was 18% and 17%. The “Population Mitotic Cells (%)” value [1] was 47% and 45%, the “Population Normal (%)” value [1] was 90% and the “Population Pyknosed Nuclei (%)” value [1] was 11% and 14%. For the same compound, the “Population Tubulin-Different-Phenotype (%)” value [1] was 49% and 42%, the “Total Cell Count” value [1] was 695 and 619 and the “Population Apoptotic (%)” value [2] was 53% and 61%. The “Population Fragmented Nuclei (%)” value [2] was 4% and 3%, the “Population Healthy Nuclei (%)” value [2] was 82% and 85% and the “Population Hoechst High Intensity Objects (%)” value [2] was 7% and 9%. The “Population Membrane Permeable-Phenotype (%)” value [2] was 2% and 1%, the “Population Mitochondria Different-Phenotype (%)” value [2] was 19% and the “Population Mitotic Cells (%)” value [2] was 46% and 38%. The “Population Normal (%)” value [2] was 92% and 90%, the “Population Pyknosed Nuclei (%)” value [2] was 13% and 10% and the “Population Tubulin-Different-Phenotype (%)” value [2] was 67%. For the same compound, the “Total Cell Count” value [2] was 686 and 661, the “Population Apoptotic (%)” value [3] was 55% and 53% and the “Population Fragmented Nuclei (%)” value [3] was 7%. The “Population Healthy Nuclei (%)” value [3] was 85% and 82%, the “Population Hoechst High Intensity Objects (%)” value [3] was 9% and the “Population Membrane Permeable-Phenotype (%)” value [3] was 2% and 1%. For the same compound, the “Population Mitochondria Different-Phenotype (%)” value [3] was 4% and 5%, the “Population Mitotic Cells (%)” value [3] was 44% and 46% and the “Population Normal (%)” value [3] was 90%. For the same compound, the “Population Pyknosed Nuclei (%)” value [3] was 7% and 9%, the “Population Tubulin-Different-Phenotype (%)” value [3] was 26% and 25% and the “Total Cell Count” value [3] was 1089 and 967. For the same compound, the “Population Apoptotic (%)” value [4] was 46% and 59%, the “Population Fragmented Nuclei (%)” value [4] was 7% and 6% and the “Population Healthy Nuclei (%)” value [4] was 85% and 81%. For the same compound, the “Population Hoechst High Intensity Objects (%)” value [4] was 11% and 13%, the “Population Membrane Permeable-Phenotype (%)” value [4] was 3% and 2% and the “Population Mitochondria Different-Phenotype (%)” value [4] was 10% and 15%. The “Population Mitotic Cells (%)” value [4] was 53% and 40%, the “Population Normal (%)” value [4] was 88% and 86% and the “Population Pyknosed Nuclei (%)” value [4] was 7% and 11%. For the same compound, the “Population Tubulin-Different-Phenotype (%)” value [4] was 53%, the “Total Cell Count” value [4] was 904 and 698 and the “Population Apoptotic (%)” value [5] was 9% and 25%. For the same compound, the “Population Fragmented Nuclei (%)” value [5] was 15% and 13%, the “Population Healthy Nuclei (%)” value [5] was 81% and 82% and the “Population Hoechst High Intensity Objects (%)” value [5] was 10% and 11%. For the same compound, the “Population Membrane Permeable-Phenotype (%)” value [5] was 5% and 2%, the “Population Mitochondria Different-Phenotype (%)” value [5] was 0% and the “Population Mitotic Cells (%)” value [5] was 90% and 74%. The “Population Normal (%)” value [5] was 89% and 88%, the “Population Pyknosed Nuclei (%)” value [5] was 2% and 3% and the “Population Tubulin-Different-Phenotype (%)” value [5] was 13% and 12%. For the same compound, the “Total Cell Count” value [5] was 2778 and 2175, the “Population Apoptotic (%)” value [6] was 34% and 50% and the “Population Fragmented Nuclei (%)” value [6] was 18% and 14%. For the same compound, the “Population Healthy Nuclei (%)” value [6] was 78% and 80%, the “Population Hoechst High Intensity Objects (%)” value [6] was 15% and 20% and the “Population Membrane Permeable-Phenotype (%)” value [6] was 4% and 1%. For the same compound, the “Population Mitochondria Different-Phenotype (%)” value [6] was 1% and 3%, the “Population Mitotic Cells (%)” value [6] was 65% and 50% and the “Population Normal (%)” value [6] was 84% and 79%. The “Population Pyknosed Nuclei (%)” value [6] was 3% and 5%, the “Population Tubulin-Different-Phenotype (%)” value [6] was 22% and 30% and the “Total Cell Count” value [6] was 1684 and 1056.
